High-throughput results deposited in PubChem by Sanford-Burnham Center for Chemical Genomics.
CHOP UPR activ – activators of apoptotic CHOP UPR arm, primary screen, cell-based, CHO-CHOP luciferase reporter, luminescence, uHTS; UPR activation; percent of tunicamycin response over DMSO baseline; activation, % at 10 µM; actives 0.34% (n = 330,000);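 active = at 10 µM dose, activation of 40% or more, normalized to positive control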;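 also: 100% = tunicamycin at 10 µg/mL and 0% = DMSO alone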
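Test system: CHO-CHOP cells, stable luciferase reporter of PERK-eIF2a-CHOP signalling | Quantity: 500 CHO-CHOP cells per well | Buffer or medium: F12 plus 10% serum | Compound dosing: 10 µM single point, 0.5% DMSO | Schedule: 6 h compound treatment, 37 °C | Signal: Luciferase luminescence | Control set: Tunicamycin high control, DMSO low control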
XBP1 UPR activ – activators of adaptive XBP1 UPR arm, primary screen, cell-based, CHO-XBP1 luciferase reporter, luminescence, uHTS. IRE1-XBP1 UPR activation; percent of tunicamycin response, DMSO as zero. activation, % at 20 µM. actives 0.33% (n = 330,000). AID 463104, 2010;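 active = versus positive control, 20 µM dose yields 30% or more activation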;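 also: 100% = tunicamycin at 10 µg/mL and 0% = DMSO only wells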
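Signal: luciferase luminescence; Assay system: CHO-XBP1 luciferase reporter cells; Amount: one thousand reporter cells per well; Dosing: 20 µM single concentration, DMSO 1%; Benchmarks: high control tunicamycin 10 µg/mL final, low control DMSO vehicle only; Schedule: 6 h compound exposure at 37 °C, 5% CO2; Evaluation: percent activation relative to tunicamycin reference.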
Mdm2-MdmX inh – inhibitors of human Mdm2-MdmX association, primary screen, cell-based, luminescence, split luciferase, SaOS-2, uHTS | inhibition, % at 8 µM | SaOS-2 split-luciferase Mdm2/MdmX complementation | actives 3% (n = 330,000) | Protein Mdm4 (Homo sapiens) + E3 ubiquitin-protein ligase Mdm2 (Homo sapiens), … | AID 485346, 2010;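 active = inhibition of at least 50% at 8 µM in the primary screen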
Target sequence (O15151 whole entry, looked up): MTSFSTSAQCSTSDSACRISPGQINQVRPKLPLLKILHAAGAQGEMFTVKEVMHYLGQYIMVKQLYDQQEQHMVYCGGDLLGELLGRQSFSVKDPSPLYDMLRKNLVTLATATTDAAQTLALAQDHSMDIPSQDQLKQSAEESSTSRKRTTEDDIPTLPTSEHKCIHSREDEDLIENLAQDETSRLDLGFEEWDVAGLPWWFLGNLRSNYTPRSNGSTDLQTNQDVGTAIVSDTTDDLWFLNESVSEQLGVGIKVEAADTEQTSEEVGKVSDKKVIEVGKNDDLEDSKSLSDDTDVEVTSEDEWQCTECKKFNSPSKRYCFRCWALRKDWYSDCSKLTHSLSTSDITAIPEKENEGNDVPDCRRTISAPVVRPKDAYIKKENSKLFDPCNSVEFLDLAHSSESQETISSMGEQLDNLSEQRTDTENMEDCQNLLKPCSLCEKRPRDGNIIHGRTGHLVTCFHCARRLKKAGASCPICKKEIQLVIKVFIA
Target sequence (Q00987 whole entry, looked up): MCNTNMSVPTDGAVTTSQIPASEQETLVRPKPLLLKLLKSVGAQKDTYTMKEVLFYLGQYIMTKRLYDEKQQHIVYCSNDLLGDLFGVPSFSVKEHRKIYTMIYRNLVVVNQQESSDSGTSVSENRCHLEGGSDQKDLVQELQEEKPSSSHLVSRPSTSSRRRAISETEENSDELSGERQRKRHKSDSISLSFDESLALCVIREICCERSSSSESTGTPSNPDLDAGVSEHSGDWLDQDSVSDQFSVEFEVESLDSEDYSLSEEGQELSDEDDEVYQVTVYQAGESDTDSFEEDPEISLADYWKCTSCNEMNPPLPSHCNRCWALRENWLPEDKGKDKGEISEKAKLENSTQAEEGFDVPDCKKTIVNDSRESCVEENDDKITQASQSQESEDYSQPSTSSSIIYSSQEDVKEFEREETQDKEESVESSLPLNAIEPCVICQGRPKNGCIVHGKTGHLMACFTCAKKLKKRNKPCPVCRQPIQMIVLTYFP
Apaf1 inhib – inhibitors of human Apaf-1 apoptosome, primary screen, biochemical, DEVD-Rh110 fluorescence, uHTS; actives 0.71% (n = 330,000); Apoptotic protease-activating factor 1 (Homo sapiens), O14727; inhibition, % at 20 µM; reconstituted apoptosome caspase-3 activity; active = inhibition of at least 40% at 20 µM;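 also: plate controls were DMSO wells for no effect and DEVD-CHO caspase inhibitor wells for full effect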
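Material: reconstituted apoptosome with Apaf-1, cytochrome c, caspase-9, procaspase-3, dATP / Buffer or medium: pH 7.5 Hepes buffer with CHAPS, BSA, DTT / Also added: cytochrome c with DEVD-Rh110 / Schedule: compound with Apaf-1, dATP, procaspase-3 30 min, then 50 min reaction, room temperature / Technique: rhodamine 110 fluorescence at Ex 480/Em 540 nm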
UBC13 inh – UBC13 polyubiquitin chain formation inhibitors, primary screen, biochemical, TR-FRET, uHTS. inhibition, % at 20 µM. actives 0.47% (n = 330,000). AID 485273, 2010; in the data active = inhibition above about 45%, passing the limit was not always enough
Mdm2-MdmX conf – Mdm2-MdmX complex disruptors, retested hits, confirmation, luminescence, single concentration | Mdm2-MdmX binding, luminescent assay | actives 55% (n = 10,000) | inhibition, % at 8 µM | shares compounds with Mdm2-MdmX inh; in the data active = inhibition above about 40%
Full FLuc ctr – full-length luciferase signal inhibition, confirmation, counter-screen for Mdm2/MdmX interaction inhibitor project, cell-based, single concentration, SaOS-2. shares compounds with Mdm2-MdmX inh. SaOS-2 full-length luciferase counterscreen, luminescence. inhibition, % at 8 µM. actives 77% (n = 6,200). AID 504607, 2011;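 active = mean inhibition at 8 µM reaching about 37%, which flags the compound as non-specific, limit read from the data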;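 also: p53-null SaOS-2 cells with luciferase driven by a doxycycline-inducible promoter; compound on cells about two nights before reading with doxycycline added after day one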
Apaf-1 inh conf – Apaf-1 inhibitors, single-dose retest, confirmation, biochemical, fluorescence, DEVD-Rh110, 20 µM | shares compounds with Apaf1 inhib | reconstituted apoptosome, caspase-3 DEVD-Rh110 fluorescence | inhibition, % at 20 µM | actives 25% (n = 1,800);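 active = mean inhibition of at least 40% at 20 µM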;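 also: plate controls were DMSO wells for no effect and DEVD-CHO caspase inhibitor control wells for full effect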
Rh110 quench – Rh110 fluorescence interference by putative Apaf-1 inhibitors, confirmation, artefact control for Apaf-1 inhibitor project, biochemical, 20 µM; activation (fluorescence interference), % at 20 µM; quenched caspase reaction; 1,800 tested, under 10 active; shares compounds with Apaf1 inhib; AID 504615, 2011;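 active = signal rise of 40% or more at 20 µM, treated as a fluorescence artifact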
Fluor interf inh – fluorescence interference of Apaf-1 inhibitor hits, dose response, artefact control for Apaf-1 inhibitor project; shares compounds with Apaf1 inhib; fluorescence interference counterscreen, Apaf-1 assay format; IC50, µM; 460 tested, under 10 active; AID 588538, 2011; call rule not given here
Active calls of the source: *; . = no result given. Only some compounds are listed: those with a hit (about 4.1% of all), similar ones and a draw of the others.

SMILES | CHOP UPR activ | XBP1 UPR activ | Mdm2-MdmX inh | Apaf1 inhib | UBC13 inh | Mdm2-MdmX conf | Apaf-1 inh conf | Rh110 quench | Fluor interf inh | others
COc1ccc(-c2cc(C(=O)Nc3cc(C)ccc3O)no2)cc1 | 4 | 8 | 57* | 0 | -10 | -10 | . | . | .
CN1CCN(c2ccc(NC(=O)c3ccc(-c4ccc(Br)cc4)o3)cc2)CC1 | 5 | 0 | 77* | 45* | 44 | 39 | 42* | -2 | >100 | Full FLuc ctr=81*
COC(=O)C1=C(C)N(Cc2ccccc2)C(=NCc2ccc(OC)cc2)N[C@H]1c1ccccc1 | 1 | 2 | 65* | 51* | 44 | 25 | 12 | 6 | .
Fc1cccc(NC(=S)NCc2ccc(Cl)cc2)c1 | 0 | -2 | -43 | 18 | -20 | . | . | . | .
CC(C)Cn1c(=S)[nH]c2cc(Cl)ccc21 | -1 | -2 | 6 | -5 | 16 | . | . | . | .
S=C(NCCc1ccccc1)Nc1cccc2cnccc12 | 0 | 1 | 14 | 11 | 4 | . | . | . | .
CC(C(=O)Nc1cccc(S(=O)(=O)N2CCOCC2)c1)N1CCN(C)CC1 (stereo unspecified) | 1 | 1 | 0 | 2 | -2 | . | . | . | .
COC(=O)C1=C(C(=O)OC)[C@@H]2N(Cc3ccccc3)c3ccccc3[C@@]23C[C@@H](C(=O)OC)N(C(=O)C2CCC2)C3=N1 | 0 | -2 | 27 | 15 | -18 | . | . | . | .
Cc1noc(C)c1S(=O)(=O)NCc1ccc(CN(C)C)cc1 | 1 | -2 | 21 | -3 | 3 | . | . | . | .
Cc1ccc2c(c1)c1ccc3c(c1n2C)C(=O)C=CC3=O | -9 | -10 | 86* | 57* | -25 | 71* | 40* | 2 | >100 | Full FLuc ctr=57*
COc1ccc(C(=O)c2c(C(F)(F)F)oc3c2C(=O)c2ccccc2C3=O)cc1 | -1 | -3 | 78* | 79* | -46 | 66* | 84* | 14 | >100 | Full FLuc ctr=54*
CC(C)(C)c1ccc(C(=O)NC2CCS(=O)(=O)C2)cc1 (stereo unspecified) | 4 | -2 | 4 | 1 | -5 | . | . | . | .
COC(=O)Nc1ccc(S(=O)(=O)N2c3ccccc3CCC2C)cc1 (stereo unspecified) | -3 | 2 | 58* | 19 | 2 | 63* | . | . | . | Full FLuc ctr=60*
Cc1ccc(C(NC(=O)NC(C)c2ccccc2)C(Cl)(Cl)Cl)cc1F (stereo unspecified) | 3 | -3 | 55* | -4 | 7 | 58* | . | . | . | Full FLuc ctr=40*
COc1ccc2c(c1)c1ccc3c(c1n2C)C(=O)C=CC3=O | -2 | -11 | 93* | 71* | -34 | 74* | 57* | 5 | >100 | Full FLuc ctr=58*
COc1ccc(CCNC(=O)CSc2nnc(CNC(=O)c3cc(OC)c(OC)c(OC)c3)o2)cc1OC | 2 | -8 | 11 | -7 | -6 | . | . | . | .
Cc1[nH]n(-c2ccccc2)c(=O)c1/C=N/Nc1nncc(-c2ccccc2)n1 | 5 | 1 | 88* | 81* | -37 | 86* | 89* | 10 | >100 | Full FLuc ctr=55*
COCCNC(=O)/C(C#N)=c1\s/c(=C\c2ccccc2OC(F)F)c(=O)n1Cc1ccccc1 | 1 | 7 | 9 | -9 | -5 | . | . | . | .
COc1ccc(C(=O)c2ccc(N3CCN(C4CC(=O)NC4=O)CC3)cc2)cc1F (stereo unspecified) | -1 | -1 | 13 | 5 | -5 | . | . | . | .
CCOC(=O)c1ccc(NC(=O)Nc2cccc(C)n2)cc1 | 4 | 9 | 57* | -3 | 1 | -10 | . | . | .
CCN1/C(=C/c2ccc3cc(C)ccc3[n+]2CC)Sc2cc(C)c(C)cc21 | 20 | 6 | 81* | 64* | 16 | 85* | 60* | -19 | >100 | Full FLuc ctr=39*
O=[N+]([O-])c1cccc(/C=N/NC2=NCCCCC2)c1 | 1 | 2 | -8 | -3 | -8 | . | . | . | .
Cc1ccccc1OCCNc1cc(N2CC(C)NC(C)C2)ccc1[N+](=O)[O-] (stereo unspecified) | 2 | 5 | 80* | 56* | 22 | 30 | 24 | 9 | .
Cc1ccc2cc(C#N)c(NCCNC(=S)NCCCN(C)C)nc2c1C | 1 | -4 | 18 | 1 | 28 | . | . | . | .
Oc1c(Cl)cc(Cl)cc1/C=C/c1ccc2cccc(O)c2n1 | -1 | 3 | 48 | 22 | -33 | . | . | . | .
SMILES | CHOP UPR activ | XBP1 UPR activ | Mdm2-MdmX inh | Apaf1 inhib | UBC13 inh | Mdm2-MdmX conf | Apaf-1 inh conf | Rh110 quench | Fluor interf inh | others
COc1cc(OC)c2c(-c3ccccc3)cc(=O)oc2c1C(CCN1CCCC(C)C1)c1ccc2c(c1)OCO2 (stereo unspecified) | 9 | 10 | 74* | 56* | 4 | 37 | 19 | 11 | . | Full FLuc ctr=77*
Cc1ccc(NC(=O)CSc2nc(=O)n(CCN(C)C)c3c2CCCC3)cc1Cl | 10 | 2 | 37 | 26 | 4 | . | . | . | .
CCN(CC)CCN(C(=O)Cn1nnc(-c2ccc(C)o2)n1)C(C(=O)NC1CCCC1)c1ccc(F)cc1 (stereo unspecified) | 0 | -3 | -14 | 3 | 11 | . | . | . | .
CCN1CCN(CCNC(=O)c2ccc(/C=C3/Sc4ccccc4N(Cc4cccc(Cl)c4)C3=O)cc2)CC1 | 2 | 15 | 96* | 28 | 23 | 81* | . | . | . | Full FLuc ctr=58*
CN(C)CC/C=C1/c2ccc(F)cc2Sc2ccc(Cl)cc21 | 2 | 2 | 30 | 14 | 14 | . | . | . | .
Cc1cc(O)c2c(c1O)C(=O)[C@]13C(=C2O)C(=O)[C@@H]2[C@@H](O)[C@H]1[C@@H]1[C@H](O)[C@H]3C(=O)C3=C(O)c4c(O)cc(C)c(O)c4C(=O)[C@]312 | 24 | 4 | 87* | 69* | -276 | 85* | 59* | 7 | >100 | Full FLuc ctr=23
CCCNC(=O)c1ccc2c(=O)c(O)c(-c3ccsc3)[nH]c2c1 | 1 | 2 | 57* | -16 | -17 | 23 | . | . | .
CCc1nc2nc(C)c(NS(=O)(=O)c3ccc(Cl)s3)c(=O)n2[nH]1 | -2 | -1 | 6 | -2 | -2 | . | . | . | .
